Only some compounds are listed: those with a hit (about 4% of all), similar ones and a draw of the others.
FAS TE block = blocks the thioesterase domain of human fatty acid synthase. recombinant FAS-TE, OMFH fluorogenic substrate, fluorescence endpoint. AID 602261. inhibition, % at 15 µM. 0.67% of 360,000 active;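 active = compounds whose normalised, plate-corrected inhibition of enzyme fluorescence in the single-dose primary screen is 50% or more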;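 also: 0% = DMSO with enzyme and 100% = substrate without enzyme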
GRIN3A LBD mod = modulators (binders) of human NR3A ligand-binding domain; AID 1259313; NR3A LBD differential scanning fluorimetry, Tm shift; 0% = protein alone, 100% = glycine-bound protein; Tm shift relative to glycine control, % at 25 µM; 2.5% of 340,000 active;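 active = melting temperature shift of at least 10% of the positive control shift, at one fixed dose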
iPSC survival up = enhancers of human iPSC single-cell survival; hiPSC single-cell survival, ATPlite luminescence; 100% = ROCK inhibitor wells, 0% = DMSO; AID 602274; 0.044% of 360,000 active; survival enhancement, % at 20 µM; in the data active = survival enhancement above about 18%;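 also: cells exposed to compounds for 16 hours before the ATP read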
Arr AP2 block = inhibitors of human beta-arrestin and AP2 interaction. FITC-arrestin peptide / GST-AP2 beads, flow cytometry; AP2 beta2 appendage carries R879A mutation. inhibition, % at 10 µM. 0.31% of 340,000 active. AID 504490;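 active = inhibition above a set limit, near 3 SD of compounds lacking own fluorescence, cut at about 54% in these data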;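 also: plate controls were DMSO wells for no effect and 5 µM unlabelled arrestin peptide for full effect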
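system = GST-tagged AP2 beta2-adaptin appendage (R879A) on 4 µm glutathione beads | reagent = FITC-labelled arrestin peptide probe, 50 nM final | schedule = compound with beads 12 min RT, then probe 1 h RT | signal = HyperCyt-sampled flow cytometry, FL1 channel, ex 488/em 535 nm | read-out = percent response from loss of bead-bound FITC fluorescence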
H9c2 protect = protects H9c2 cardiomyocytes from peroxide injury | 0.63% of 360,000 active | protection from H2O2 cell death, % at 20 µM | AID 588492 | H2O2 injury protection, ATPLite, 2 h;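 active = compounds giving at least 50% protection of heart cells from peroxide-induced death in the single-dose screen, raw or plate-pattern-corrected value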;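 also: 0% = DMSO wells with peroxide and 100% = DMSO wells without peroxide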
SENP1 inh = blocks the human SENP1 SUMO protease catalytic domain; Q9P0U3; recombinant SENP1 catalytic domain, CyPet-SUMO1-YPet FRET cleavage; inhibition, % at 10 µM; 0.21% of 360,000 active; AID 624204;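 active = inhibition at least 30% at 10 µM, raw YFP signal under a set limit, fluorescence ratio 0.5 to 1.5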;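 also: 0% = enzyme with DMSO and 100% = no enzyme wells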
Target sequence (Q9P0U3 419-644 limits assumed): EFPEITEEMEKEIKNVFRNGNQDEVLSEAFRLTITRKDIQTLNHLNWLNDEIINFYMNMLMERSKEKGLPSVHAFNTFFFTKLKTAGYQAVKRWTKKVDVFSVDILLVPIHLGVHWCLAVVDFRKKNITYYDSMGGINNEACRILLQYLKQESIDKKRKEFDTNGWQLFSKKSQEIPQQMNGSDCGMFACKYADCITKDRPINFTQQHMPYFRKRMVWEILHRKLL
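System: Recombinant human SENP1 catalytic domain, His6-tagged | Incubation: Enzyme reaction for 50 min at room temperature, dark | Medium: Tris pH 8 with BME, BSA, NP40 and catalase | Also added: 25 nM SUMO1 FRET substrate | Compound: 10 µM single point, 0.5% DMSO | Measured by: FRET fluorescence in CFP and YFP emission channels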
* marks the source's active call; other numbers are inactive results; / = no result shown.

SMILES | FAS TE block | GRIN3A LBD mod | iPSC survival up | Arr AP2 block | H9c2 protect | SENP1 inh
CC(C)Nc1nc(-c2ccncc2)nc(-c2ccc(Cl)cc2)c1C#N | 5.4 | 10.5* | 0.9 | 6.8 | 0.8 | 3.1
CC(C)c1nc(SCC(=O)N2CCCCC2)c2c(=O)n(C)c(=O)n(C)c2n1 | -13.7 | / | 3.3 | / | 14.6 | -2.2
Cc1oc(/C=N/NS(=O)(=O)c2ccccc2)cc1Br | -9.0 | 2.8 | -3.1 | 10.5 | -5.2 | 4.0
COC(=O)c1ccc(NC(=O)Nc2ccc(OC)cc2)cc1 | -3.7 | 10.3* | -0.6 | 16.5 | -16.4 | 0.4
CC1CCCN(Cc2nc3c(c(=O)n(C)c(=O)n3C)n2CCCc2ccccc2)C1 (stereo not drawn) | 1.6 | -2.9 | -1.7 | 47.5 | 55.2* | 0.8
C=CCn1c(COc2ccccc2)nnc1SCC(=O)N/N=C/c1ccc(C)cc1 | 3.1 | -3.7 | -0.8 | 3.9 | -17.8 | -0.5
Cc1cccc(C(=O)N2CCN(c3ccc([N+](=O)[O-])c(N4CCOCC4)c3)CC2)c1 | -11.5 | -1.4 | 2.6 | 0.1 | -0.2 | 4.1
COc1cccc(/C=C/C(=O)N2CCN(S(=O)(=O)c3ccccc3)CC2)c1 | 7.2 | / | 0.8 | / | 0.3 | 1.5
O=c1[nH]c(C2CCN(S(=O)(=O)c3cccc(C(F)(F)F)c3)CC2)nc2c1nnn2Cc1cccc(F)c1 | 13.2 | 15.8* | -0.5 | 2.4 | -1.1 | -3.6
O=C(N/N=C/c1cc(Br)c(O)c(Br)c1)c1cc2c(ccc3ccccc32)o1 | 18.2 | 6.5 | 0.2 | 1.0 | -4.0 | -23.0
COc1cccc(-c2nc3c(c(SCC(=O)N4CCOCC4)n2)Cc2c(CO)cnc(C)c2O3)c1 | -3.6 | -1.1 | -0.4 | 28.6 | 71.9* | -3.3
Cc1cccc(NC(=S)/N=C(\N)Nc2nc(C)c3cc(C)ccc3n2)c1 | 36.1 | 20.3* | 14.7 | -0.1 | -6.4 | -2.4
CC1(C(=O)NS(=O)(=O)c2ccc(Br)cc2)CCN1C(=O)c1cccc(F)c1 (stereo not drawn) | -7.7 | / | 0.5 | / | 0.0 | 2.3
O=[N+]([O-])c1cccc(-c2ccc(/C=N/NC(=S)Nc3ccccc3)o2)c1 | 28.9 | 14.8* | 5.0 | 0.8 | 13.5 | 1.6
O=C(Nc1nc(-c2ccccn2)cs1)c1ccc([N+](=O)[O-])o1 | 12.3 | -5.1 | -0.2 | -3.4 | 39.6 | -2.9
CC(=O)Nc1ccc(-c2ccnc3c2CC(C)(C(=O)NCc2ccc(N4CCN(C)CC4)cc2)O3)cc1 (stereo not drawn) | -5.2 | / | 4.4 | / | -1.7 | 1.4
O=C(NC1CCCC1)C(c1ccc(F)cc1)N(C(=O)Cc1cccs1)c1ccc2c(c1)OCCO2 (stereo not drawn) | 4.3 | -17.1 | 0.6 | 6.7 | -4.2 | 0.1
CCN1CCN(c2nc3c(C)cccn3c(=O)c2/C=C(\C#N)S(=O)(=O)c2ccccc2)CC1 | 8.7 | 0.4 | -0.2 | 0.3 | 13.3 | -14.3
Cc1cc(C(=O)Nc2ccc(S(=O)(=O)N3CCCC3)cc2)cs1 | 3.7 | 0.9 | -0.1 | 5.0 | -3.5 | -1.3
Cc1ccc(-c2cc(C(=O)Nc3ccc(S(=O)(=O)N4CC(C)OC(C)C4)cc3)[nH]n2)c(O)c1 (stereo not drawn) | -2.9 | 29.9* | -0.1 | 6.8 | -24.3 | -0.9
COc1ccccc1Oc1cc(-n2nc(C)cc2C)ncn1 | 2.0 | 10.4* | -0.3 | -6.4 | -1.3 | 2.3
COc1ccc(C(=O)NCc2ccncc2)cc1S(=O)(=O)N1CCOCC1 | -5.1 | -2.2 | -3.1 | -4.3 | 6.5 | 0.1
CCNC(=O)C1(C)CCN1C(=O)CCc1cccc(Cl)c1 (stereo not drawn) | -7.3 | / | 2.0 | / | 0.0 | -0.3
CCN(c1ccccc1)S(=O)(=O)c1c[nH]c2ccc([N+](=O)[O-])cc12 | -90.7 | 3.5 | -0.5 | 5.9 | -6.2 | -3.9
Cc1cccc(C2=NN(c3ccccc3)[C@@H](C(=O)N3CCOC3=O)[C@@H]2c2ccc(F)cc2)c1 | 41.5 | -5.1 | 0.7 | 20.1 | -4.7 | -64.0
SMILES | FAS TE block | GRIN3A LBD mod | iPSC survival up | Arr AP2 block | H9c2 protect | SENP1 inh
COc1ccc(NC(=O)c2cc(-c3cc(Cl)ccc3O)n[nH]2)c(OC)c1 | -0.8 | 30.8* | 0.8 | -10.6 | -14.9 | 0.4
O=C(OCCN1C(=O)c2cccc3c(N4CCOCC4)ccc(c23)C1=O)c1ccc(Cl)cc1 | -120.2 | 7.1 | 0.0 | 11.1 | -4.0 | -22.8
Cc1cccc(NC(=O)c2nc[nH]c2C(=O)N[C@H](C)CO)c1 | -8.5 | / | 1.6 | / | 6.5 | 0.0
COc1cccc(C2C(C(=O)OC(C)C)=C(C)N=c3s/c(=C\c4ccc(C(=O)O)cc4)c(=O)n32)c1 (stereo not drawn) | 3.1 | -1.8 | -0.5 | 23.1 | -2.5 | 19.6
O=C(O)c1cccc(NC(=O)c2ccccc2NC(=O)c2cccc([N+](=O)[O-])c2)c1 | 1.5 | 0.3 | 0.2 | 14.0 | 6.4 | -0.1
Cc1ccc(N(C)S(=O)(=O)c2c[nH]c3ccc([N+](=O)[O-])cc23)cc1 | -95.6 | 117.0* | 0.2 | 32.4 | -6.1 | 0.2
N#C/C(N=Nc1ccccc1O)=N\Nc1ccccc1O | 28.4 | 3.8 | -3.2 | 3.0 | -7.7 | 33.2*
O=C(C[C@H]1C/C=C\C[C@@H](Cc2ccc(F)cc2)C(=O)OC[C@H]2CCCN2C1=O)NCCO | -11.2 | -2.0 | 3.6 | -6.0 | 6.7 | 0.2
COc1ccc2[nH]cc(/C=C/C(=O)c3ccccc3)c2c1 | -2.6 | 29.1* | 0.2 | -21.1 | -3.2 | -31.7
CCN(CC)CCNC(=O)c1ccc2c(c1)NC(=O)c1ccccc1S2 | -1.1 | 0.0 | -0.9 | 31.5 | 9.6 | -2.4
O=C(Nc1ccc(Br)c(C(F)(F)F)c1)c1ccc(C(F)(F)F)cc1 | 45.7 | 23.9* | -0.6 | 12.3 | -18.4 | 0.9
CC(C)(C)c1ccccc1NC(=O)Nc1nc(C(N)Cc2ccc(F)cc2)cs1 (stereo not drawn) | -2.4 | / | -2.5 | / | -20.5 | -0.5
COc1ccc(C(=O)COC(=O)Cc2n[nH]c(=O)c3ccccc23)c(OC)c1 | -8.0 | -1.0 | -0.4 | 29.7 | 62.4* | 0.2
Nc1nc(Nc2ccccc2F)nc(N2CCOCC2)c1[N+](=O)[O-] | -5.4 | 15.4* | -0.2 | -6.2 | 2.7 | 0.3
CCOC(=O)c1sc(NC(=O)CSc2n[nH]c(-c3ccc(Cl)cc3Cl)n2)c(C#N)c1C | -43.3 | 33.0* | 1.3 | 21.0 | -18.5 | -2.0
c1ccc(N=NC2=NN(c3ccccc3)CS2)cc1 | 27.0 | / | -0.9 | / | -11.5 | 0.8
COc1cccc(/C=N/n2c(N)nc3ccccc32)c1OC | -5.6 | -12.6 | -2.1 | -31.8 | 0.2 | 0.1
N#CC(=Nc1cccc(F)c1)C1=C(O)c2ccccc2C1=O | 0.2 | / | -0.5 | / | 1.4 | 5.0
O=C(Nc1cccc(C(=O)Nc2cccc(Br)c2)c1)c1ccccc1 | 24.0 | 35.2* | -0.1 | 6.4 | -2.0 | 0.6
CC(=O)NCc1ccc(-c2csc(NC(=O)CCc3nc4ccccc4c(=O)[nH]3)n2)s1 | -4.3 | -2.9 | 2.3 | 52.9 | 89.9* | -3.7
Cc1cc(C)cc(OCC(=O)OCC(=O)NCc2cccs2)c1 | -6.1 | 16.1* | 6.9 | 1.7 | 2.4 | 2.5
CCc1nnc(NC(=O)c2ccc(-c3ccc(Cl)cc3)o2)s1 | -8.7 | 14.6* | -1.3 | -11.8 | -6.3 | -5.8
